According to ChEMBL document CHEMBL4765336, “Discovery of coumarin derivatives as potent and selective cyclin-dependent kinase 9 (CDK9) inhibitors with high antitumour activity” (Eur J Med Chem, 2020):

Columns and labels:
[1] = biological target: Cyclin-dependent kinase 7/ cyclin H (Homo sapiens, UniProt P50613); experiment: Inhibition of CDK7/Cyclin H (unknown origin) preincubated for 20 mins followed by ATP addition and measured after 120 mins in presence of [33P-gamma] ATP by hotspot kinase assay; format: protein-complex assay
Procedure, shortened: (§1)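 Radiometric filter-binding assay: kinase and substrate in 20 mM Hepes pH 7.5, 10 mM MgCl2, 1 mM EGTA, 0.02% Brij35, 0.02 mg/mL BSA, 0.1 mM Na3VO4, 2 mM DTT, 1% DMSO. Compound (top 1/10/27 μM, 3-fold serial dilutions) preincubated 20 min at 25 °C. ATP plus [γ-33P]ATP added to 10 μM final, reacted 120 min at 25 °C. IC50 from curve fit, duplicate mean.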

MV4-11 [2] = experiment: Antitumor activity against human MV4-11 cells xenografted in Balb/c nude mouse assessed as reduction in tumor volume at 40 mg/kg, iv administered once daily for 21 days (reference value: 1.00 g); format: functional; details: time 21 day
[3] = AUC (0 to t) in ICR mouse at 30 mg/kg, po measured up to 24 hrs by LC-MS/MS analysis; format: ADME, organism-based; parameters: route oral, dose 30 mg/kg, time <=24; details: in vivo
Procedure, shortened: (§2)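 Male ICR mice (25.1–28.8 g, n=9), fasted overnight (12 h), single oral gavage 30 mg/kg as 3 mg/mL in 0.5% CMC-Na with 0.2% Tween 80. Venous blood drawn into EDTA-K2 at 0, 0.25, 0.5, 1, 2, 4, 8, 24 h. Plasma protein-precipitated with ACN and run on LC-MS/MS (C18, formic acid/ACN). Noncompartmental parameters taken from composite mean concentration-time data.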

[4] = Metabolic stability in human liver microsomes assessed as intrinsic clearance at 1 uM incubated up to 60 mins in presence of NADPH by LC-MS/MS analysis; format: ADME, Microsome; details: read-out: CLH
Procedure, shortened: (§3)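 Liver microsomes (0.5 mg/mL) incubated at 37 °C with compound at 1.0 μM final, 3 mM MgCl2 and 1 mM NADPH in 100 mM PBS pH 7.4. Samples taken at 0, 5, 15, 30, 60 min; remaining parent measured by LC-MS/MS. k = −slope, T1/2 = 0.693/k, CLint = k/microsomal protein concentration. Midazolam served as control.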

[5] = biological target: Glycogen synthase kinase-3 (Homo sapiens) (UniProt P49840+P49841); experiment: Inhibition of GSK3alpha/beta (unknown origin) assessed as enzyme activity at 1 uM preincubated for 20 mins followed by ATP addition and measured after 120 mins in presence of [33P-gamma] ATP by hotspot kinase assay relative to control; format: protein assay; parameters: scale not given: the % may be the effect or the level left; details: time 140.0 min
Procedure, shortened: (§4)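 Radiometric filter-binding kinase assay, buffer pH 7.5 with 10 mM MgCl2 and 1% DMSO. Compound tested at a single 1.0 μM, preincubated 20 min at 25 °C. Reaction started with ATP/[γ-33P]ATP at 10 μM final, run 120 min at 25 °C. Remaining % enzyme activity reported, n=2.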

PANC-1 = experiment: Antiproliferative activity against human PANC-1 cells assessed as inhibition of cell growth incubated for 72 hrs by Celltiter-Glo luminescent assay; format: functional, cell-based; details: PANC-1, 72 h
Procedure, shortened: (§5)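 Cells seeded in growth medium and held overnight at 37 °C; medium-only wells served as background. DMSO stocks were diluted in medium to 3× final and added; cells incubated 72 h at 37 °C, 5% CO2. Viability read by CellTiter-Glo luminescence after 60 min at room temperature. IC50 from curve fit, mean of duplicate.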

[6] = Metabolic stability in rat liver microsomes assessed as intrinsic clearance at 1 uM incubated up to 60 mins in presence of NADPH by LC-MS/MS analysis; format: ADME, Microsome; details: read-out: CLH; procedure, shortened: as §3
[7] = Tmax in ICR mouse at 30 mg/kg, po measured up to 24 hrs by LC-MS/MS analysis; format: ADME, organism-based; details: in vivo; procedure, shortened: as §2
MV4-11 [8] = experiment: Antitumor activity against human MV4-11 cells xenografted in Balb/c nude mouse assessed as tumor growth inhibition at 40 mg/kg, iv administered once daily for 21 days and measured twice a week by vernier caliper method relative to control; format: functional; details: MV4-11, iv, 504 h, time 21 day, read-out: TGI
[9] = biological target: Voltage-gated inwardly rectifying potassium channel KCNH2 (Homo sapiens, UniProt Q12809); experiment: Inhibition of fluorescently labeled tracer binding to human ERG by competitive binding assay
Procedure, shortened: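 Fluorescent tracer competition assay against a membrane preparation containing hERG.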

[10] = Metabolic stability in dog liver microsomes assessed as half life at 1 uM incubated up to 60 mins in presence of NADPH by LC-MS/MS analysis; format: ADME, Canis lupus familiaris, Microsome; procedure, shortened: as §3
MV4-11 [11] = experiment: Antitumor activity against human MV4-11 cells xenografted in iv dosed BALB/c nude mouse assessed as tumor growth inhibition administered once daily for 21 days and measured twice per week by vernier caliper method; format: functional, organism-based; details: dose 10-40 mg/kg, time 21.0 day
A-375 = experiment: Antiproliferative activity against human A-375 cells assessed as inhibition of cell growth incubated for 72 hrs by Celltiter-Glo luminescent assay; format: functional, cell-based; details: A-375, 72 h; procedure, shortened: as §5
CDK8/Cyclin C = CDK8/Cyclin C (Homo sapiens, UniProt P49336); experiment: Inhibition of CDK8/Cyclin C (unknown origin) preincubated for 20 mins followed by ATP addition and measured after 120 mins in presence of [33P-gamma] ATP by hotspot kinase assay; format: protein-complex assay; procedure, shortened: as §1
[12] = Clearance in ICR mouse at 2 mg/kg, iv measured up to 24 hrs by LC-MS/MS analysis; format: ADME, organism-based; details: in vivo
Procedure, shortened: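 Male ICR mice (25.1–28.8 g, n=9), fasted 12 h, given a single i.v. dose of 2.0 mg/kg at 0.4 mg/mL in DMSO/PEG200/saline (1:1:3). Blood sampled at 0, 0.083, 0.25, 0.5, 1, 2, 4, 8, 24 h. Plasma ACN-precipitated and quantified by LC-MS/MS. Parameters derived from composite mean plasma concentration-time data.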

[13] = Metabolic stability in rat liver microsomes assessed as half life at 1 uM incubated up to 60 mins in presence of NADPH by LC-MS/MS analysis; format: ADME, Microsome; procedure, shortened: as §3
[14] = biological target: Cyclin-dependent kinase 2/cyclin E1 (Homo sapiens, UniProt P24941); experiment: Inhibition of CDK2/Cyclin E (unknown origin) preincubated for 20 mins followed by ATP addition and measured after 120 mins in presence of [33P-gamma] ATP by hotspot kinase assay; format: protein-complex assay; procedure, shortened: as §1
BXPC-3 = experiment: Antiproliferative activity against human BxPC3 cells assessed as inhibition of cell growth incubated for 72 hrs by Celltiter-Glo luminescent assay; format: functional, cell-based; details: BXPC-3, 72 h; procedure, shortened: as §5
MDA-MB-231 = experiment: Antiproliferative activity against human MDA-MB-231 cells assessed as inhibition of cell growth incubated for 72 hrs by Celltiter-Glo luminescent assay; format: functional, cell-based; details: MDA-MB-231, 72 h; procedure, shortened: as §5
[15] = biological target: Serine/threonine-protein kinase MAK (Homo sapiens) (UniProt P20794); experiment: Inhibition of MAK (unknown origin) assessed as enzyme activity at 1 uM preincubated for 20 mins followed by ATP addition and measured after 120 mins in presence of [33P-gamma] ATP by hotspot kinase assay relative to control; parameters: scale not given: the % may be the effect or the level left; details: time 140.0 min; procedure, shortened: as §4
Sequence of Serine/threonine-protein kinase MAK (Homo sapiens) (P20794 whole entry): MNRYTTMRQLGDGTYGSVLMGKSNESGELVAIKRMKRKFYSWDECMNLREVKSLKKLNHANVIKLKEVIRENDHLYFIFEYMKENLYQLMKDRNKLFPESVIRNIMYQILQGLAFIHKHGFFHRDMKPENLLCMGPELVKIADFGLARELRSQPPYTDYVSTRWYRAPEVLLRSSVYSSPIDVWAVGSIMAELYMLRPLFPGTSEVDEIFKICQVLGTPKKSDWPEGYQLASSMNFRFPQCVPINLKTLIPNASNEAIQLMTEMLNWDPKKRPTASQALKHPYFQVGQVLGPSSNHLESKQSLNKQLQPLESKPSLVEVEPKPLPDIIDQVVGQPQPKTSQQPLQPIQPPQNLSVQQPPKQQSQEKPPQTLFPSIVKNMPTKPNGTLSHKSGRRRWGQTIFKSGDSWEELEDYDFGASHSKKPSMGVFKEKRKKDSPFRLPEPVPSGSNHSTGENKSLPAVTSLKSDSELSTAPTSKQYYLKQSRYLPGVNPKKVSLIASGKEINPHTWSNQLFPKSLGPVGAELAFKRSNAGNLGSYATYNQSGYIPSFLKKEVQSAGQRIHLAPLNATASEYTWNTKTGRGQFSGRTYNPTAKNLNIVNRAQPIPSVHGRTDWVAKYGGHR

Sequence of Cyclin-dependent kinase 7/ cyclin H (P51946 whole entry): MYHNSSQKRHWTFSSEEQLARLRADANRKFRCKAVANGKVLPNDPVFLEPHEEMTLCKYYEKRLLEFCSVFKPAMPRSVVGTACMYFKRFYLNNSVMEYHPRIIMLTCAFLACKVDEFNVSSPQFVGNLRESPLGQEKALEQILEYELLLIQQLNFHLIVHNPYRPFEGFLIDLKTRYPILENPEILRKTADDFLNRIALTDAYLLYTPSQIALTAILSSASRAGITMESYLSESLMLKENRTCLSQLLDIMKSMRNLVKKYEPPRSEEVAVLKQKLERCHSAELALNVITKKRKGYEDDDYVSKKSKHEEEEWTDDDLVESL
Sequence of Cyclin-dependent kinase 7/ cyclin H (P50613 whole entry): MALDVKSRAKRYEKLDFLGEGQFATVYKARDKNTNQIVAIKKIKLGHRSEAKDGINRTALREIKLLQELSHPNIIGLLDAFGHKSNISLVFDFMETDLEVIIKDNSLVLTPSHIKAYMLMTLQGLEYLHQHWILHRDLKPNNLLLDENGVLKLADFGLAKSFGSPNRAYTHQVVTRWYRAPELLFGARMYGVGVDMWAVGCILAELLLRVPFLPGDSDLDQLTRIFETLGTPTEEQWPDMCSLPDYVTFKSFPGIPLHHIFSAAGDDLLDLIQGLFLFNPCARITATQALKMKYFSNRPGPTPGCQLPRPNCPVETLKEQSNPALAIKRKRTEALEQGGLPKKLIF
Sequence of Voltage-gated inwardly rectifying potassium channel KCNH2 (Q12809 whole entry): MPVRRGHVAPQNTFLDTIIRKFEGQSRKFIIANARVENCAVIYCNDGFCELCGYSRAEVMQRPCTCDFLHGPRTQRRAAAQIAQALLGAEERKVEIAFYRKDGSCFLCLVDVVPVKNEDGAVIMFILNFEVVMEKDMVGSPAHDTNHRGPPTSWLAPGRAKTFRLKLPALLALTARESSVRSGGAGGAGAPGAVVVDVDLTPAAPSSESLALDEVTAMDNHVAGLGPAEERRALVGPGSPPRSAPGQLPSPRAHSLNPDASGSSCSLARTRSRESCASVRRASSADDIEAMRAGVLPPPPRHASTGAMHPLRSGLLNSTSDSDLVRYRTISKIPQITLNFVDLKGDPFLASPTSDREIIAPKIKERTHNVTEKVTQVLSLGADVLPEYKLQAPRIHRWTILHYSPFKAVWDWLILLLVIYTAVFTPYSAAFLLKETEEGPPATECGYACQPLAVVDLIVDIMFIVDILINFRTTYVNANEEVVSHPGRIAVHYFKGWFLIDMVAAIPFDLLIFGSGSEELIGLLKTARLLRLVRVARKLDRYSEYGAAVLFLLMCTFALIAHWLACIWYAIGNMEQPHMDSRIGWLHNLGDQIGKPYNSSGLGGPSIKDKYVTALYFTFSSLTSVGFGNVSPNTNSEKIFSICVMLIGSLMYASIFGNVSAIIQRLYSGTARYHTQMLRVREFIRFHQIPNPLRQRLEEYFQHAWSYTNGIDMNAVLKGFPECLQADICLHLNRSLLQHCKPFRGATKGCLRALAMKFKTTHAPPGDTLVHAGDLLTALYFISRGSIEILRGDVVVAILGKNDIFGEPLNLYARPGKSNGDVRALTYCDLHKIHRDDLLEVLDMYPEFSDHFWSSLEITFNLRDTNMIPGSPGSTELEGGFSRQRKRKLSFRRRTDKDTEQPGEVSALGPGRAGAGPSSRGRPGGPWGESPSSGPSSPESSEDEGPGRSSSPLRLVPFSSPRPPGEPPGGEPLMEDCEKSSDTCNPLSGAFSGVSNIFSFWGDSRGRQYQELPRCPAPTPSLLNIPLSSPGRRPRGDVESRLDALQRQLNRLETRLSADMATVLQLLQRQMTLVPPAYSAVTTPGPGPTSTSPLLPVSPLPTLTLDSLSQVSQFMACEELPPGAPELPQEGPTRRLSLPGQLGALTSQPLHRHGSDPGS
Sequence of CDK8/Cyclin C (P49336 whole entry): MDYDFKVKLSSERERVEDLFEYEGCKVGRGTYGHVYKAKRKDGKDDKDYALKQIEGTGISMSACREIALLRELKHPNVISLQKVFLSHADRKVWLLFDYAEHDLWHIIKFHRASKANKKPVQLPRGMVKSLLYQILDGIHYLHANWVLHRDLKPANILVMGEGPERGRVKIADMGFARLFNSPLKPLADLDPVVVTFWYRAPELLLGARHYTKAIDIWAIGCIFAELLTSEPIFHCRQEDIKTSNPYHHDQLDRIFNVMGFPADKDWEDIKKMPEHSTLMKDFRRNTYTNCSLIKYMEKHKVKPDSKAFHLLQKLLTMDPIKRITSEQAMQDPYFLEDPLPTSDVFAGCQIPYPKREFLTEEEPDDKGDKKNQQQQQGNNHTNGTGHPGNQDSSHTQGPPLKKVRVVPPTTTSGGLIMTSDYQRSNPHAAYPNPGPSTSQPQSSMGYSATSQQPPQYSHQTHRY
Sequence of CDK8/Cyclin C (P24863 whole entry, further chain): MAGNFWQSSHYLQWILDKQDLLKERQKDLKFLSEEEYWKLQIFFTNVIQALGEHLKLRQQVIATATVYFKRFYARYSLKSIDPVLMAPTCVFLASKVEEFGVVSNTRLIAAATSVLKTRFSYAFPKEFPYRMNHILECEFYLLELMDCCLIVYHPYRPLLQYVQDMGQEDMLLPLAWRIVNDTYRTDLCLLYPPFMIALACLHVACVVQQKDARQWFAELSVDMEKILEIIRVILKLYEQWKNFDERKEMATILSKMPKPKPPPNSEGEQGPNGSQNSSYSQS
Sequence of Glycogen synthase kinase-3 (Homo sapiens) (P49840 whole entry, looked up): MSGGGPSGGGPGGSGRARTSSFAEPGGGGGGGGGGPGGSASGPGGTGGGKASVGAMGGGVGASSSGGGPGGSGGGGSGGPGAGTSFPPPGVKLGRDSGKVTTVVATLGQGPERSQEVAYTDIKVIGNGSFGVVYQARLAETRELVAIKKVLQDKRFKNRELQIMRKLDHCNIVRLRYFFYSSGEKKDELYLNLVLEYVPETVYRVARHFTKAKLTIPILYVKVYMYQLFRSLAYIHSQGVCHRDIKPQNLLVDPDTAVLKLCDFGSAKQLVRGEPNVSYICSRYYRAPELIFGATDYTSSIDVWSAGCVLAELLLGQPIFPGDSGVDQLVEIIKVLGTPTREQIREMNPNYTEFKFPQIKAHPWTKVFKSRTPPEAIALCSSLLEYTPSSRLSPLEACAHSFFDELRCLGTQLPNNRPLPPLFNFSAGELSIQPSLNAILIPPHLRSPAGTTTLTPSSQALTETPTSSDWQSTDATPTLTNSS
Sequence of Glycogen synthase kinase-3 (Homo sapiens) (P49841 whole entry, looked up): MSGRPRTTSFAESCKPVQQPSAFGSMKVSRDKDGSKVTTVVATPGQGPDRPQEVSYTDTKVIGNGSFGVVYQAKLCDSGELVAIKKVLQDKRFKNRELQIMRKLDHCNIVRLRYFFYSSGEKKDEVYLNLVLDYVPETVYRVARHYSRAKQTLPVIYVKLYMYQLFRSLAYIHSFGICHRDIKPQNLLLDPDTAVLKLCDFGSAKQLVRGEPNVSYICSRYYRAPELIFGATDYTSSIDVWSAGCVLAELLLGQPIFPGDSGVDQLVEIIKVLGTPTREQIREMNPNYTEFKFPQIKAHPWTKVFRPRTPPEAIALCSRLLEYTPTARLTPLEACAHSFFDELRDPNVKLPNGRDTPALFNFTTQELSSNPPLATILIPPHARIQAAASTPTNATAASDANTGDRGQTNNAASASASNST

COc1cc(F)ccc1-c1nc(Nc2ccc3c(N4CCOCC4)c(C(C)=O)c(=O)oc3c2)ncc1F
IC50 [1]: 16600 nM | Activity (MV4-11 [2]): 0.18 g | AUC(0-t) at 24 h [3]: 1200 ng·h/mL | microsomal CLint at 1 µM [4]: 38.8 µL/min/mg | Activity [5]: < 10% | IC50 (PANC-1): 300 nM | microsomal CLint at 1 µM [6]: 689 µL/min/mg | Tmax [7]: 15 min | inhibition in vivo at 40 mg/kg (MV4-11 [8]): 100% | IC50 [9]: 10100 nM | half-life at 1 µM [10]: 14 min | Activity (MV4-11 [11]): Dose-dependent effect | IC50 (A-375): 90 nM | IC50 (CDK8/Cyclin C): 6500 nM | clearance [12]: 59.3 mL/min/kg | half-life at 1 µM [13]: 2.01 min | IC50 [14]: 1010 nM | IC50 (BXPC-3): 80 nM | IC50 (MDA-MB-231): 230 nM | Activity [15]: < 10%
